For experiment [1], the target named is T1, Thymidylate synthase (Mus musculus, UniProt P07607). Put plainly: Inhibition of thymidylate synthase, partially purified from L1210 mouse leukemia cells overexpressing TS. In kind it is cell-free. The note with it: read-out: Ki app. In a few lines: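 Enzyme partially purified from L1210 mouse leukemia cells that overproduce TS through TS gene amplification. Assayed by the previously described method with (±)-5,10-methylenetetrahydrofolic acid at 200 μM. Apparent Ki was calculated with the Goldstein equation for tight-binding inhibitors.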

The target of experiment [2] is Thymidylate synthase (Mus musculus) (UniProt P07607). Put plainly: Compound was evaluated for fold increase in Thymidylate synthase (TS) inhibition. In kind it is functional.
The target in experiment [3] is T1, Thymidylate synthase. Nature of the experiment: Compound was evaluated for inhibition of thymidylate synthase, partially purified from L1210 mouse leukemia cells that overproduce thymidylate synthase due to amplification of TS gene. The note with it: read-out: Ki app.

Molecules are shown by their SMILES.

Thymidylate synthase (Mus musculus), sequence (P07607 whole entry, looked up): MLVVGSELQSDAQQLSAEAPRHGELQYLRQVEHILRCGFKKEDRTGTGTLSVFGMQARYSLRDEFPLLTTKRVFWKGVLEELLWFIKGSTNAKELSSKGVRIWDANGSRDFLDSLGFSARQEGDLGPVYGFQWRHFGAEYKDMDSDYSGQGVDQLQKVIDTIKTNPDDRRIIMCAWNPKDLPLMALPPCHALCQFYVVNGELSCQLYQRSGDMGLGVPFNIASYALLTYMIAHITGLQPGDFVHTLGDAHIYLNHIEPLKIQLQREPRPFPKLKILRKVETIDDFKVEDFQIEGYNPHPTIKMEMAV
T1 sequence (P07607 whole entry): as the sequence (P07607 whole entry, looked up) above

Take `Cc1nc2ccc(CN(C)c3ccc(C(=O)N[C@@H](CCC(=O)N[C@@H](CCC(=O)N[C@@H](CCC(=O)O)C(=O)O)C(=O)O)C(=O)O)s3)cc2c(=O)[nH]1`: the Ki at Thymidylate synthase [1] came to 7.52 nM.

In the case of `Cc1nc(O)c2cc(CN(C)c3ccc(C(=O)N[C@@H](CCC(=O)N[C@@H](CCC(=O)O)C(=O)O)C(=O)O)s3)ccc2n1`, the Fold increase in experiment [2] came to 17.

`Cc1nc2ccc(CN(C)c3ccc(C(=O)N[C@@H](CCC(=O)N[C@@H](CCC(=O)N[C@@H](CCC(=O)N[C@@H](CCC(=O)N[C@@H](CCC(=O)N[C@@H](CCC(=O)O)C(=O)O)C(=O)O)C(=O)O)C(=O)O)C(=O)O)C(=O)O)s3)cc2c(=O)[nH]1`: the Ki on Thymidylate synthase [1] came to 3.7 nM.

In the case of `Cc1nc(O)c2cc(CN(C)c3ccc(C(=O)N[C@@H](CCC(=O)N[C@@H](CCC(=O)N[C@@H](CCC(=O)O)C(=O)O)C(=O)O)C(=O)O)s3)ccc2n1`, the Fold increase in experiment [2] is 56.

Take `Cc1nc(O)c2cc(CN(C)c3ccc(C(=O)N[C@@H](CCC(=O)N[C@@H](CCC(=O)N[C@@H](CCC(=O)N[C@@H](CCC(=O)N[C@@H](CCC(=O)O)C(=O)O)C(=O)O)C(=O)O)C(=O)O)C(=O)O)s3)ccc2n1`: the Fold increase in experiment [2] was found to be 110.

For `Cc1nc2ccc(CN(C)c3ccc(C(=O)N[C@@H](CCC(=O)N[C@@H](CCC(=O)O)C(=O)O)C(=O)O)s3)cc2c(=O)[nH]1`, on Thymidylate synthase [1], the Ki was determined as 24 nM.

In experiment [2], `C#CCN(Cc1ccc2nc(C)cc(Cl)c2c1)c1ccc(C(=O)N[C@@H](CCC(=O)N[C@@H](CCC(=O)N[C@@H](CCC(=O)O)C(=O)O)C(=O)O)C(=O)O)c(F)c1` gave a Fold increase of 64. On Thymidylate synthase [1], the Ki was 1 nM.

Regarding `C#CCN(Cc1ccc2nc(C)nc(O)c2c1)c1ccc(C(=O)N[C@@H](CCC(=O)N[C@@H](CCC(=O)O)C(=O)O)C(=O)O)c(F)c1`, in experiment [2], the Fold increase was found to be 18. Further, the Ki on Thymidylate synthase [1] turned out to be 0.59 nM.

On to `Cc1nc2ccc(CN(C)c3ccc(C(=O)N[C@@H](CCC(=O)O)C(=O)O)s3)cc2c(=O)[nH]1` [RALTITREXED], for which the Ki on Thymidylate synthase [3] worked out at 418 nM.

In the case of `Cc1nc2ccc(CN(C)c3ccc(C(=O)N[C@@H](CCC(=O)N[C@@H](CCC(=O)N[C@@H](CCC(=O)N[C@@H](CCC(=O)N[C@@H](CCC(=O)O)C(=O)O)C(=O)O)C(=O)O)C(=O)O)C(=O)O)s3)cc2c(=O)[nH]1`, the Ki on Thymidylate synthase [1] turned out to be 3.79 nM.

On to `C#CCN(Cc1ccc2nc(C)cc(Cl)c2c1)c1ccc(C(=O)N[C@@H](CCC(=O)O)C(=O)O)c(F)c1`, for which the Ki on Thymidylate synthase [1] worked out at 63.7 nM.

On to `C#CCN(Cc1ccc2nc(C)[nH]c(=O)c2c1)c1ccc(C(=O)N[C@@H](CCC(=O)O)C(=O)O)c(F)c1`, for which the Ki on Thymidylate synthase [1] came to 10.4 nM.

As for `Cc1nc(O)c2cc(CN(C)c3ccc(C(=O)N[C@@H](CCC(=O)N[C@@H](CCC(=O)N[C@@H](CCC(=O)N[C@@H](CCC(=O)O)C(=O)O)C(=O)O)C(=O)O)C(=O)O)s3)ccc2n1`, the Fold increase in experiment [2] was 89. Besides, the Ki on Thymidylate synthase [1] is 4.69 nM.

In experiment [2], `Cc1nc(O)c2cc(CN(C)c3ccc(C(=O)N[C@@H](CCC(=O)N[C@@H](CCC(=O)N[C@@H](CCC(=O)N[C@@H](CCC(=O)N[C@@H](CCC(=O)N[C@@H](CCC(=O)O)C(=O)O)C(=O)O)C(=O)O)C(=O)O)C(=O)O)C(=O)O)s3)ccc2n1` yielded a Fold increase of 112.

The values are drawn from ChEMBL document CHEMBL1125391, “Syntheses and thymidylate synthase inhibitory activity of the poly-gamma-glutamyl conjugates of N-[5-[N-(3,4-dihydro-2-methyl-4-oxoquinazolin-6-ylmethyl)-N-methylamino ]-2-thenoyl]-L-glutamic acid (ICI D1694) and other quinazoline antifolates” (J Med Chem, 1992).
